Measured values reported in ChEMBL document CHEMBL4330069, “Boosting the efficacy of anti-MRSA β-lactam antibiotics via an easily accessible, non-cytotoxic and orally bioavailable FtsZ inhibitor” (Eur J Med Chem, 2019).
Converted amounts (≈) assume the structure as drawn.

Experiments:
Staphylococcus aureus [1] = assay: Synergistic antibacterial activity against multidrug-resistant Staphylococcus aureus isolate 1136 in presence of cloxacillin by broth microdilution assay; format: functional
How it was run: (§1)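 Clinical MRSA isolate panel; compound and β-lactam tested alone and in combination by CLSI broth microdilution, compounds dissolved in DMSO, growth inhibition scored by eye, run in duplicate. FIC index = FIC(compound) + FIC(drug), each the MIC in combination divided by the MIC alone; an index ≤ 0.5 was called synergy.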

Staphylococcus aureus [2] = assay: Synergistic antibacterial activity against multidrug-resistant Staphylococcus aureus isolate 1402 assessed as fractional Inhibitory concentration index in presence of amoxicillin by broth microdilution assay; format: functional
How it was run: (§2)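 CLSI broth microdilution run on clinical MRSA isolates with each β-lactam alone, the test agent alone, and the two combined; agents dissolved in DMSO. Growth inhibition was read by eye. FIC index = FIC(compound) + FIC(β-lactam), where each FIC is the MIC in combination divided by the MIC alone. An index ≤0.5 was taken as synergy.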

Staphylococcus aureus [3] = assay: Synergistic antibacterial activity against multidrug-resistant Staphylococcus aureus isolate 2728 assessed as fractional Inhibitory concentration index in presence of methicillin by broth microdilution assay; format: functional
Staphylococcus aureus [4] = assay: Synergistic antibacterial activity against multidrug-resistant Staphylococcus aureus isolate 3411 in presence of methicillin by broth microdilution assay; format: functional
Staphylococcus aureus [5] = assay: Synergistic antibacterial activity against multidrug-resistant Staphylococcus aureus isolate 1717 in presence of cloxacillin by broth microdilution assay; format: functional; how it was run: as §1
Staphylococcus aureus [6] = assay: Synergistic antibacterial activity against multidrug-resistant Staphylococcus aureus isolate 2973 assessed as fractional Inhibitory concentration index in presence of cloxacillin by broth microdilution assay; format: functional
Staphylococcus aureus [7] = assay: Synergistic antibacterial activity against multidrug-resistant Staphylococcus aureus isolate 3411 in presence of cloxacillin by broth microdilution assay; format: functional
Staphylococcus aureus [8] = assay: Synergistic antibacterial activity against multidrug-resistant Staphylococcus aureus isolate 1449 assessed as fractional Inhibitory concentration index in presence of cefuroxime by broth microdilution assay; format: functional; how it was run: as §2
Staphylococcus aureus [9] = assay: Synergistic antibacterial activity against multidrug-resistant Staphylococcus aureus isolate 1402 in presence of meropenem by broth microdilution assay; format: functional; how it was run: as §1
Staphylococcus aureus [10] = assay: Synergistic antibacterial activity against multidrug-resistant Staphylococcus aureus isolate 1449 in presence of methicillin by broth microdilution assay; format: functional; how it was run: as §1
Staphylococcus aureus [11] = assay: Synergistic antibacterial activity against multidrug-resistant Staphylococcus aureus isolate 2919 in presence of methicillin by broth microdilution assay; format: functional
How it was run: (§3)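 CLSI broth microdilution on clinical MRSA isolates. MICs were measured for the β-lactam alone, the test agent alone and the two combined. Compounds were dissolved in DMSO, and growth inhibition was scored by eye. FIC index is the sum, over both agents, of MIC in combination divided by MIC alone. An FIC index ≤0.5 was taken as synergy.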

Staphylococcus aureus [12] = assay: Antibacterial activity against multidrug-resistant Staphylococcus aureus isolate 2919 by broth microdilution assay; format: functional
How it was run: (§4)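 Broth microdilution MIC per CLSI guidelines against clinical MRSA isolates, for β-lactams and test compound alone and in combination. Compounds were dissolved in DMSO. Growth was read by eye, in duplicate. FIC index = FIC(compound) + FIC(drug); synergy defined as FIC index ≤0.5.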

Staphylococcus aureus [13] = assay: Synergistic antibacterial activity against multidrug-resistant Staphylococcus aureus isolate 256 assessed as fractional Inhibitory concentration index in presence of cefuroxime by broth microdilution assay; format: functional
Staphylococcus aureus [14] = assay: Synergistic antibacterial activity against multidrug-resistant Staphylococcus aureus isolate 2516 in presence of cefuroxime by broth microdilution assay; format: functional; how it was run: as §3
Staphylococcus aureus [15] = assay: Synergistic antibacterial activity against multidrug-resistant Staphylococcus aureus isolate 256 assessed as fractional Inhibitory concentration index in presence of cloxacillin by broth microdilution assay; format: functional
Staphylococcus aureus [16] = assay: Antibacterial activity against multidrug-resistant Staphylococcus aureus ATCC 43300 infected in BALB/C mouse assessed as mouse survival at 50 mg/kg, ip bid co-administered with 25 mg/kg, ip bid cefuroxime measured on day 4 post infection (reference value: 50%)
Staphylococcus aureus [17] = assay: Synergistic antibacterial activity against multidrug-resistant Staphylococcus aureus isolate 1136 in presence of amoxicillin by broth microdilution assay; format: functional; how it was run: as §4
Staphylococcus aureus [18] = assay: Synergistic antibacterial activity against multidrug-resistant Staphylococcus aureus isolate 1749 in presence of cefuroxime by broth microdilution assay; format: functional; how it was run: as §1
Staphylococcus aureus [19] = assay: Synergistic antibacterial activity against multidrug-resistant Staphylococcus aureus isolate 3580 assessed as fractional Inhibitory concentration index in presence of cloxacillin by broth microdilution assay; format: functional
Staphylococcus aureus [20] = assay: Synergistic antibacterial activity against multidrug-resistant Staphylococcus aureus isolate 3267 in presence of meropenem by broth microdilution assay; format: functional; how it was run: as §3
Staphylococcus aureus [21] = assay: Synergistic antibacterial activity against multidrug-resistant Staphylococcus aureus isolate 774 assessed as fractional Inhibitory concentration index in presence of meropenem by broth microdilution assay; format: functional
Staphylococcus aureus [22] = assay: Synergistic antibacterial activity against multidrug-resistant Staphylococcus aureus isolate 3580 in presence of meropenem by broth microdilution assay; format: functional
Staphylococcus aureus [23] = assay: Antibacterial activity against multidrug-resistant Staphylococcus aureus isolate 3580 by broth microdilution assay; format: functional; how it was run: as §4
Staphylococcus aureus [24] = assay: Synergistic antibacterial activity against multidrug-resistant Staphylococcus aureus isolate 2901 in presence of cefuroxime by broth microdilution assay; format: functional; how it was run: as §3
Staphylococcus aureus [25] = assay: Synergistic antibacterial activity against multidrug-resistant Staphylococcus aureus isolate 85 in presence of cloxacillin by broth microdilution assay; format: functional
Staphylococcus aureus [26] = assay: Synergistic antibacterial activity against multidrug-resistant Staphylococcus aureus isolate 200 in presence of cefuroxime by broth microdilution assay; format: functional; how it was run: as §1
Staphylococcus aureus [27] = assay: Synergistic antibacterial activity against multidrug-resistant Staphylococcus aureus isolate 2224 in presence of amoxicillin by broth microdilution assay; format: functional; how it was run: as §1
Staphylococcus aureus [28] = assay: Synergistic antibacterial activity against multidrug-resistant Staphylococcus aureus isolate 3589 in presence of cloxacillin by broth microdilution assay; format: functional
Staphylococcus aureus [29] = assay: Synergistic antibacterial activity against multidrug-resistant Staphylococcus aureus isolate 2973 assessed as fractional Inhibitory concentration index in presence of methicillin by broth microdilution assay; format: functional
Staphylococcus aureus [30] = assay: Synergistic antibacterial activity against multidrug-resistant Staphylococcus aureus isolate 1402 in presence of cefuroxime by broth microdilution assay; format: functional; how it was run: as §1
Staphylococcus aureus [31] = assay: Synergistic antibacterial activity against multidrug-resistant Staphylococcus aureus isolate 1402 in presence of amoxicillin by broth microdilution assay; format: functional; how it was run: as §1
Staphylococcus aureus [32] = assay: Synergistic antibacterial activity against multidrug-resistant Staphylococcus aureus isolate 1344 assessed as fractional Inhibitory concentration index in presence of methicillin by broth microdilution assay; format: functional; how it was run: as §2
Staphylococcus aureus [33] = assay: Synergistic antibacterial activity against multidrug-resistant Staphylococcus aureus isolate 2919 in presence of cefuroxime by broth microdilution assay; format: functional; how it was run: as §3
Staphylococcus aureus [34] = assay: Synergistic antibacterial activity against multidrug-resistant Staphylococcus aureus isolate 2919 in presence of amoxicillin by broth microdilution assay; format: functional; how it was run: as §3
Staphylococcus aureus [35] = assay: Synergistic antibacterial activity against multidrug-resistant Staphylococcus aureus isolate 3267 assessed as fractional Inhibitory concentration index in presence of methicillin by broth microdilution assay; format: functional
Staphylococcus aureus [36] = assay: Synergistic antibacterial activity against multidrug-resistant Staphylococcus aureus isolate 3267 assessed as fractional Inhibitory concentration index in presence of cefuroxime by broth microdilution assay; format: functional
Staphylococcus aureus [37] = assay: Synergistic antibacterial activity against multidrug-resistant Staphylococcus aureus isolate 2728 in presence of amoxicillin by broth microdilution assay; format: functional; how it was run: as §3
Staphylococcus aureus [38] = assay: Synergistic antibacterial activity against multidrug-resistant Staphylococcus aureus isolate 3580 assessed as fractional Inhibitory concentration index in presence of amoxicillin by broth microdilution assay; format: functional

In the case of CCCCCCCCCNc1ccc(F)c(C(N)=O)c1F, the MIC (Staphylococcus aureus [1]) was 2 µg/mL, the “fractional inhibitory concentration index (FICI)” value (Staphylococcus aureus [2]) was 1 and the “fractional inhibitory concentration index (FICI)” value (Staphylococcus aureus [3]) was 0.2. For the same compound, the MIC (Staphylococcus aureus [4]) was 2 µg/mL, the MIC (Staphylococcus aureus [5]) was 1 µg/mL and the “fractional inhibitory concentration index (FICI)” value (Staphylococcus aureus [6]) was 0.1. For the same compound, the MIC (Staphylococcus aureus [7]) was 1 µg/mL, the “fractional inhibitory concentration index (FICI)” value (Staphylococcus aureus [8]) was 1.5 and the MIC (Staphylococcus aureus [9]) was 4 µg/mL. It also gave an MIC (Staphylococcus aureus [10]) of 2 µg/mL, an MIC (Staphylococcus aureus [11]) of 4 µg/mL and an MIC (Staphylococcus aureus [12]) of 16 µg/mL (≈ 53.6 µM). The “fractional inhibitory concentration index (FICI)” value (Staphylococcus aureus [13]) was 0, the MIC (Staphylococcus aureus [14]) was 2 µg/mL and the “fractional inhibitory concentration index (FICI)” value (Staphylococcus aureus [15]) was 0.1. It also gave an Activity (Staphylococcus aureus [16]) of 100%, an MIC (Staphylococcus aureus [17]) of 16 µg/mL and an MIC (Staphylococcus aureus [18]) of 2 µg/mL. The “fractional inhibitory concentration index (FICI)” value (Staphylococcus aureus [19]) was 0.5, the MIC (Staphylococcus aureus [20]) was 8 µg/mL and the “fractional inhibitory concentration index (FICI)” value (Staphylococcus aureus [21]) was 0.1. For the same compound, the MIC (Staphylococcus aureus [22]) was 8 µg/mL, the MIC (Staphylococcus aureus [23]) was 32 µg/mL (≈ 107 µM) and the MIC (Staphylococcus aureus [24]) was 2 µg/mL. The MIC (Staphylococcus aureus [25]) was 0.5 µg/mL, the MIC (Staphylococcus aureus [26]) was 2 µg/mL and the MIC (Staphylococcus aureus [27]) was 64 µg/mL. The MIC (Staphylococcus aureus [28]) was 2 µg/mL, the “fractional inhibitory concentration index (FICI)” value (Staphylococcus aureus [29]) was 0.3 and the MIC (Staphylococcus aureus [30]) was 2 µg/mL. The MIC (Staphylococcus aureus [31]) was 4 µg/mL, the “fractional inhibitory concentration index (FICI)” value (Staphylococcus aureus [32]) was 0.3 and the MIC (Staphylococcus aureus [33]) was 2 µg/mL. For the same compound, the MIC (Staphylococcus aureus [34]) was 8 µg/mL, the “fractional inhibitory concentration index (FICI)” value (Staphylococcus aureus [35]) was 0.1 and the “fractional inhibitory concentration index (FICI)” value (Staphylococcus aureus [36]) was 0. The MIC (Staphylococcus aureus [37]) was 8 µg/mL and the “fractional inhibitory concentration index (FICI)” value (Staphylococcus aureus [38]) was 0.3.
